# Screening data from PubChem.
# STAT1 act: activators of IFN-gamma induced STAT1 signaling | NIH 3T3 STAT1-luciferase reporter, luminescence; 100% = IFN-gamma alone, no compound | activation (% of control), % at 5.5 µM | actives 2.6% (n = 200,000);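 active means activation above the screen-wide mean activation plus 3 SD, cut at about 130% in these data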;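 further: raw ratio to IFN-gamma control signal so 100% means no change and 0% no light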
# NF-kB expr up: NF-kB expression increase, human neuronal cells | NF-kB reporter expression; stronger effect = higher value | fold change at 12.5 µM | actives 1.6% (n = 190,000) | AID 1239; in the data active means fold change above about 3.3
# STAT1 inh: reduces IFN-gamma driven STAT1 reporter signal; AID 920; actives 0.35% (n = 200,000); inhibition, % at 5.5 µM; NIH 3T3 STAT1-luciferase reporter, luminescence;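 active means inhibition above a set limit, the mean inhibition across all tested compounds plus 3 SD, cut at about 34% in these data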;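 further: 0% = IFN-gamma with DMSO and 100% = IFN-gamma with 300 µM nifuroxazide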
# APP 5'UTR act: APP 5'UTR luciferase reporter activation | SH-SY5Y APP 5'UTR luciferase reporter, luminescence; zero percent = DMSO vehicle wells | activation, % at 2 µM | actives 1% (n = 190,000) | AID 1276;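 active means activation above a set limit, based on mean plus 3 SD of controls, cut at about 140% in these data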
# STAT3 inh: inhibitors of IL-6 induced STAT3 signaling | inhibition, % at 5.5 µM | actives 0.89% (n = 190,000) | U3A cells, IL-6 STAT3-luciferase reporter, luminescence; host cell line lacks STAT1 | AID 862;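 active means inhibition above the mean inhibition across all screened compounds plus 3 SD, cut at about 44% in these data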;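 further: 0% = DMSO only wells and 100% = 100 µM nifuroxazide control wells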
# STAT3 act: increases IL-6 driven STAT3 reporter signal. U3A cells, IL-6 STAT3-luciferase reporter, luminescence; 100% = signal with IL-6 EC80 alone. actives 0.91% (n = 190,000). activation (% of control), % at 5.6 µM;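 active means activation above the screen-wide mean of compound activation plus 3 SD, cut at about 130% in these data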;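 further: 0% = background luminescence of wells with medium and substrate only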
#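 Material: human U3A cells carrying STAT3-luciferase construct. Measured by: reporter luminescence signal. Timing: compound 1 h, then IL-6 6 h at 37 °C.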
# Active calls of the source: *; · = not tested or not shown. Hits are enriched below; roughly 5.1% of the tested compounds scored in any of these assays.
SMILES,STAT1 act,NF-kB expr up,STAT1 inh,APP 5'UTR act,STAT3 inh,STAT3 act
CC(=O)Nc1ccccc1C(=O)N1CCN(Cc2ccccc2)CC1,99.3,0.81,-0.5,-8.3,-7.2,109.0
Cc1ccc(S(=O)(=O)CCNC(=O)Cc2ccc(Cl)cc2)cc1,100.0,1.27,-2.9,2.7,4.8,100.0
Cc1cc(C)n2nc(-c3ccccc3)cc2n1,141.7*,3.67*,-47.5,126.8,-20.0,119.2
Cn1c(NCc2ccc(Cl)cc2)nc2ccccc21,136.1*,0.79,-38.9,69.6,7.8,101.3
c1cncc(CNc2ncnc3sccc23)c1,89.6,1.15,11.8,3.2,7.8,94.1
CC(C)c1ccc(-n2cnn(-c3ncccc3[N+](=O)[O-])c2=O)cc1,121.7,8.59*,-23.4,140.1*,-3.9,104.7
CCCc1cc(=O)n2[nH]c(-c3ccccc3)cc2n1,133.9*,2.61,-37.1,61.2,-18.6,122.2
Cc1ccccc1C1=NC(C(F)(F)F)(C(F)(F)F)c2c(n(C)c(=O)n(C)c2=O)N1,97.2,0.71,3.1,18.5,-3.2,105.0
c1ccc(-c2nnc(-c3cccc(-c4nnc(-c5ccccc5)o4)c3)o2)cc1,105.8,·,-3.4,-4.3,0.3,101.6
CCc1ccc2nc(N)sc2c1,105.6,0.95,-8.8,55.9,6.7,96.1
COc1cc(NC(=O)CCn2c(=O)[nH]c3ccsc3c2=O)cc(OC)c1,92.8,1.17,7.8,-12.9,18.1,88.4
COc1ccccc1NC(=O)CN1CC(=O)Nc2ccccc21,85.8,0.93,15.0,-2.6,-33.7,134.1*
Cn1cccc1C(=O)C(=O)Nc1ccc(Cl)cc1,119.9,10.6*,-22.2,186.0*,30.9,76.8
Cc1ccc2cc(C)c3nnc(SCC(=O)c4cccs4)n3c2c1C,89.0,1.43,12.3,6.9,-10.0,109.1
COc1cc(C)ccc1OCCCOc1ccccc1Cl,144.3*,3.17,-49.6,108.1,-20.7,120.9
O=C(CCNC(=O)Cn1ccc2ccccc2c1=O)NCc1ccccn1,104.8,1.19,-6.6,-2.2,6.2,101.4
C/C(Cn1nnc2ccccc21)=N\NC(=O)c1ccc(Br)cc1,98.4,1.14,0.6,4.2,10.9,92.3
Cc1ccc(C)c(/C(O)=C2\C(=O)C(=O)N(CCCN3CCOCC3)C2c2cccnc2)c1 (configuration not stated),89.3,1.39,11.7,2.9,4.7,98.9
Cc1nc(-c2ccccc2)nc(Cl)c1Cl,91.4,1.15,8.8,8.0,2.2,100.0
CCCCOc1ccc(-c2cn3ccccc3n2)cc1[N+](=O)[O-],131.5*,4.62*,-35.4,133.5,-1.7,101.7
Cc1ccc(C(=O)OCC(=O)c2cc(C)n(CC3CCCO3)c2C)cc1 (configuration not stated),139.6*,1.08,-47.6,101.3,-0.8,104.7
O=C(N/N=C/c1ccc(F)c(F)c1)c1cc2c(s1)-c1ccccc1CC2,98.1,0.81,2.1,-6.9,27.6,81.9
CCOC(=O)c1c(C)[nH]c(C(=O)COC(=O)[C@H](C)NC(=O)c2ccccc2Cl)c1C,107.3,1.63,-8.0,36.0,9.1,96.5
COc1cccc(CN2CCN(Cc3ccc4c(NC(C)=O)cccc4n3)CC2CCO)c1 (configuration not stated),102.6,0.98,-4.8,0.5,4.2,98.4
Cc1cc(C)n(-c2ccc(C(=O)Nc3cccnc3Cl)cc2)n1,101.5,1.15,-1.1,-5.7,22.9,82.1
SMILES,STAT1 act,NF-kB expr up,STAT1 inh,APP 5'UTR act,STAT3 inh,STAT3 act
CCSc1nnc(NC(=O)/C=C/c2ccc3c(c2)OCO3)s1,105.0,1.4,-5.6,-7.0,11.2,92.3
CCN(CC)c1ccc(NC(=O)COC(=O)/C=C/c2nc3ccccc3s2)cc1,101.9,0.9,-2.1,-9.7,-8.0,102.3
Cc1nc(SCc2ccc(Cl)cc2)ncc1C(=O)O,92.3,6.39*,8.1,12.0,-14.0,112.6
CCc1ccc(-c2csc(NC(=O)COC(=O)CCc3nc4ccccc4s3)n2)cc1,131.1*,1.49,-34.1,106.8,-9.2,103.3
Cc1ccc(C(=O)CCNc2ccccc2)o1,139.8*,1.12,-43.1,-3.7,-1.9,101.4
COc1ccc(C(C)=O)cc1CSc1nc2ccccc2o1,96.9,1.92,3.4,18.2,14.7,90.1
CC(=O)N1CCc2cc(C(=O)CN3CCC(C)CC3)ccc21,99.5,0.92,0.6,·,5.0,103.3
CN(C)c1ccc(/C=C(\C#N)c2ccccn2)cc1,52.3,1.61,54.2*,95.0,98.9*,18.4
C(=C\c1ccccc1)/CSc1ccccn1,135.6*,2.17,-38.6,54.2,14.5,93.8
O=C(O)C1=C[C@@H](C2CCCCC2)C[C@@H](OCc2ccc(CO)cc2)O1,102.2,1.55,-0.8,1.7,·,·
Cc1ccc(-c2nc(N/N=C/c3cccnc3)c3ccccc3n2)cc1,47.8,2.07,57.1*,26.2,72.1*,41.2
O=C(COc1ccc2oc(-c3ccccc3)cc(=O)c2c1)Nc1ccccc1,111.0,0.94,-12.2,41.4,-2.8,107.5
O=C(Nc1cccc(Br)c1)c1cc2ccccc2o1,141.8*,5.71*,-45.5,158.4*,-9.1,110.4
CCC(=O)NC(=S)Nc1ccc(NC(=S)NC(=O)c2ccc(C)cc2)cc1,92.8,1.14,6.0,8.6,9.2,95.3
CCc1ccc(-c2cc(C(F)(F)F)n3nc(C(=O)Nc4c(C)nn(Cc5ccc(F)cc5)c4C)cc3n2)s1,97.7,0.87,2.5,2.0,17.4,85.7
COc1ccc(C(=O)CSc2ccc(-c3ccccc3)nn2)cc1,100.1,1.34,-0.1,8.0,-0.3,96.1
C/C(=N\NC(=O)c1ccccc1-n1cccc1)C1CC1,92.5,1.13,8.3,-0.7,2.3,100.7
Cc1ccnc(NC(=O)/C=C/c2ccccc2[N+](=O)[O-])c1,99.9,7.72*,-1.3,141.8*,37.7,70.6
CC(C)N1C(=O)CCC1C(=O)O (configuration not stated),101.6,1.24,-1.8,2.0,0.6,107.5
O=C(/C=C\c1ccccc1[N+](=O)[O-])Nc1ccccc1,135.2*,1.41,-41.8,73.2,7.0,98.7
COC(=O)c1sc(NC(=O)c2cc(-c3ccccc3)nc3ccccc23)c(C#N)c1C,94.2,1.03,7.2,-7.5,48.7*,61.7
CC(C)c1ccc(S(=O)(=O)/N=C2/C=CC(=O)c3ccccc32)cc1,93.7,·,7.2,-16.6,-32.7,135.1*
Cc1cccc(/C=N/n2c(-c3cc(-c4ccccc4)n[nH]3)n[nH]c2=S)c1,99.3,1.15,0.8,11.1,-1.1,103.7
O=C(NC(=S)Nc1nc2ccc(F)cc2s1)c1ccco1,130.3*,0.84,-31.5,106.7,-68.8,156.9*
CSc1nc2ccc(NC(=O)c3ccco3)cc2s1,139.5*,4.03*,-43.5,98.1,11.0,90.0
